Experimental data from ChEMBL document CHEMBL3877264, “Quinolidene-rhodanine conjugates: Facile synthesis and biological evaluation” (Eur J Med Chem, 2017).
Values after ≈ are worked out from the molar mass of the structure shown.

Assays:
[1] = Cytotoxicity against […]-differentiated human THP1 cells assessed as growth inhibition at 100 ug/ml measured after 48 hrs by MTT assay relative to control; type: toxicity, cell-based, THP-1; details: read-out: GI
Procedure, shortened: (§1)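 MTT assay with 48 h compound exposure. THP-1 macrophages made by 24 h PMA treatment. Each concentration tested in triplicate in one experiment. % cytotoxicity = (control−test)/(control−blank)×100, with control = cells + DMSO and blank = medium without cells. IC50 from % survival versus concentration plots.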

Bacillus subtilis [2] = assay: Growth inhibition of Bacillus subtilis NCIM 2079 at 30 ug/ml measured after 12 hrs relative to control; type: functional; details: NCIM 2079, 12 h, read-out: GI
Procedure, shortened: (§2)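 Bacteria grown in LB at 37 °C and 180 rpm to OD 1. Compounds added to wells, then 0.1% inoculum of 1 OD culture (620 nm). Growth read as OD at 620 nm after 8 h for gram-negative and after 12 h for gram-positive strains.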

[3] = tested on: Mycobacterium tuberculosis; assay: Growth inhibition of Mycobacterium bovis BCG ATCC 35743 at dormant stage at 25 ug/ml measured after 12 days by nitrate reductase dye based two fold dilution method relative to control; type: functional; details: BCG str. ATCC 35743, 288 h, read-out: GI
Procedure, shortened: (§3)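 M. bovis BCG was grown in Dubos medium and assayed in Mycobacterium pheli minimal medium (pH 6.6), with compounds from DMSO stocks. Incubation lasted 8 days for active and 12 days for dormant cultures. Viability was read by nitrate reductase at 540 nm against cell-free blanks, with vehicle set as 100% growth. Primary screen was at 30, 10 and 3 µg/ml, in triplicate, mean ± SD. MIC was taken from dose-response curves.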

Staphylococcus aureus = assay: Antibacterial activity against of Staphylococcus aureus NCIM 2010 measured after 12 hrs; type: functional; details: NCIM 2010, 12 h; procedure, shortened: as §2
Candida albicans = assay: Antifungal activity against Candida albicans NCIM 3471 by standard agar method; type: functional
Procedure, shortened: (§4)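 MICs determined by standard agar method; DMSO as solvent control.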

[4] = tested on: Mycobacterium tuberculosis; assay: Growth inhibition of Mycobacterium tuberculosis H37Ra ATCC 25177 at active stage at 1.56 ug/ml measured after 8 days by XTT dye based two fold dilution method relative to control; type: functional; details: H37Ra ATCC 25177, 192 h, read-out: GI
Procedure, shortened: (§5)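 MTB H37Ra was grown in Dubos medium, then exposed in Mycobacterium pheli minimal medium (pH 6.6) to compounds dissolved in DMSO. The assay ended on day 8 (active) or day 12 (dormant). Viable cells were measured by XTT reduction menadione assay at 470 nm, blank-corrected, relative to vehicle control. Triplicates were expressed as mean ± SD. MIC came from dose-response curves.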

Pseudomonas fluorescens = assay: Growth inhibition of Pseudomonas fluorescens NCIM 2036 at 3 ug/ml measured after 8 hrs relative to control; type: functional; details: NCIM 2036, 8 h, read-out: GI; procedure, shortened: as §2
[5] = tested on: Mycobacterium tuberculosis; assay: Growth inhibition of Mycobacterium bovis BCG ATCC 35743 at dormant stage at 30 ug/ml measured after 12 days by nitrate reductase dye based two fold dilution method relative to control; type: functional; details: BCG str. ATCC 35743, 288 h, read-out: GI; procedure, shortened: as §3
[6] = tested on: Mycobacterium tuberculosis; assay: Growth inhibition of Mycobacterium tuberculosis H37Ra ATCC 25177 at dormant stage at 50 ug/ml measured after 12 days by XTT dye based two fold dilution method relative to control; type: functional; details: H37Ra ATCC 25177, 288 h, read-out: GI; procedure, shortened: as §5
Escherichia coli [7] = assay: Antibacterial activity against Escherichia coli NCIM 2688 measured after 8 hrs; type: functional; details: NCIM 2688, 8 h; procedure, shortened: as §2
[8] = Cytotoxicity against primary HUVEC measured after 48 hrs by MTT assay; type: toxicity, cell-based; details: human
[9] = Cytotoxicity against human THP1 cells measured after 48 hrs by MTT assay; type: toxicity, cell-based, THP-1; procedure, shortened: as §1
[10] = tested on: Mycobacterium tuberculosis; assay: Growth inhibition of Mycobacterium tuberculosis H37Ra ATCC 25177 at active stage at 100 ug/ml measured after 8 days by XTT dye based two fold dilution method relative to control; type: functional; details: H37Ra ATCC 25177, 192 h, read-out: GI; procedure, shortened: as §5
Escherichia coli [11] = assay: Growth inhibition of Escherichia coli NCIM 2688 at 3 ug/ml measured after 8 hrs relative to control; type: functional; details: NCIM 2688, 8 h, read-out: GI; procedure, shortened: as §2
[12] = Antifungal activity against Fusarium oxysporum NCIM 1332 by standard agar method; type: functional; procedure, shortened: as §4
[13] = tested on: Mycobacterium tuberculosis; assay: Growth inhibition of Mycobacterium tuberculosis H37Ra ATCC 25177 at active stage at 6.25 ug/ml measured after 8 days by XTT dye based two fold dilution method relative to control; type: functional; details: H37Ra ATCC 25177, 192 h, read-out: GI; procedure, shortened: as §5
Bacillus subtilis [14] = assay: Antibacterial activity against Bacillus subtilis NCIM 2079 measured after 12 hrs; type: functional; details: NCIM 2079, 12 h; procedure, shortened: as §2
[15] = tested on: Mycobacterium tuberculosis; assay: Growth inhibition of Mycobacterium bovis BCG ATCC 35743 at dormant stage at 50 ug/ml measured after 12 days by nitrate reductase dye based two fold dilution method relative to control; type: functional; details: BCG str. ATCC 35743, 288 h, read-out: GI; procedure, shortened: as §3
[16] = Cytotoxicity against human PANC1 cells measured after 48 hrs by MTT assay; type: toxicity, cell-based, PANC-1
[17] = tested on: Mycobacterium tuberculosis; assay: Growth inhibition of Mycobacterium bovis BCG ATCC 35743 at dormant stage at 6.25 ug/ml measured after 12 days by nitrate reductase dye based two fold dilution method relative to control; type: functional; details: BCG str. ATCC 35743, 288 h, read-out: GI; procedure, shortened: as §3
[18] = tested on: Mycobacterium tuberculosis; assay: Growth inhibition of Mycobacterium bovis BCG ATCC 35743 at dormant stage at 100 ug/ml measured after 12 days by nitrate reductase dye based two fold dilution method relative to control; type: functional; details: BCG str. ATCC 35743, 288 h, read-out: GI; procedure, shortened: as §3
[19] = Cytotoxicity against human PANC1 cells assessed as growth inhibition at 100 ug/ml measured after 48 hrs by MTT assay relative to control; type: toxicity, cell-based, PANC-1; details: read-out: GI
[20] = tested on: Mycobacterium tuberculosis; assay: Growth inhibition of Mycobacterium tuberculosis H37Ra ATCC 25177 at dormant stage at 100 ug/ml measured after 12 days by XTT dye based two fold dilution method relative to control; type: functional; details: H37Ra ATCC 25177, 288 h, read-out: GI; procedure, shortened: as §5
[21] = Cytotoxicity against human THP1 cells assessed as growth inhibition at 100 ug/ml measured after 48 hrs by MTT assay relative to control; type: toxicity, cell-based, THP-1; details: read-out: GI; procedure, shortened: as §1
[22] = tested on: Mycobacterium tuberculosis; assay: Growth inhibition of Mycobacterium tuberculosis H37Ra ATCC 25177 at dormant stage measured after 12 days by XTT dye based two fold dilution method; type: functional; details: H37Ra ATCC 25177, 288 h; procedure, shortened: as §5
Bacillus subtilis [23] = assay: Growth inhibition of Bacillus subtilis NCIM 2079 at 3 ug/ml measured after 12 hrs relative to control; type: functional; details: NCIM 2079, 12 h, read-out: GI; procedure, shortened: as §2
[24] = tested on: Mycobacterium tuberculosis; assay: Growth inhibition of Mycobacterium tuberculosis H37Ra ATCC 25177 at active stage measured after 8 days by XTT dye based two fold dilution method; type: functional; details: H37Ra ATCC 25177, 192 h; procedure, shortened: as §5
[25] = Selectivity index, ratio of GI50 for human PANC1 cells to MIC for Mycobacterium tuberculosis H37Ra ATCC 25177 at dormant stage; type: toxicity, cell-based, PANC-1; details: read-out: Selectivity Index
Procedure, shortened: (§6)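 SI is the cell-line GI50 divided by the dormant-stage mycobacterial MIC. […] THP-1 macrophages were PMA-differentiated for 24 h.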

[26] = Selectivity index, ratio of GI50 for human A549 cells to MIC for Mycobacterium tuberculosis H37Ra ATCC 25177 at dormant stage; type: toxicity, cell-based; details: read-out: Selectivity Index; procedure, shortened: as §6
[27] = Selectivity index, ratio of GI50 for HUVEC to MIC for Mycobacterium tuberculosis H37Ra ATCC 25177 at dormant stage
[28] = Selectivity index, ratio of GI50 for […]-differentiated human THP1 cells to MIC for Mycobacterium tuberculosis H37Ra ATCC 25177 at dormant stage; type: toxicity, cell-based, THP-1; details: read-out: Selectivity Index; procedure, shortened: as §6

SMILES | inhibition at 48 h, 100 ug/ml [1] [%] | inhibition of growth at 30 µg/mL (Bacillus subtilis [2]) [%] | MIC (Staphylococcus aureus) [µg/mL] | inhibition of growth at 1.56 µg/mL [4] [%] | inhibition of growth at 3 µg/mL (Pseudomonas fluorescens) [%] | inhibition of growth at 30 µg/mL [5] [%] | inhibition of growth at 50 µg/mL [6] [%] | MIC (Escherichia coli [7]) [µg/mL] | GI50 at 48 h [8] [µg/mL] | GI50 at 48 h [9] [µg/mL] | inhibition of growth at 100 µg/mL [10] [%] | inhibition of growth at 3 µg/mL (Escherichia coli [11]) [%] | MIC [12] [µg/mL] | inhibition of growth at 6.25 µg/mL [13] [%] | MIC (Bacillus subtilis [14]) [µg/mL] | GI50 at 48 h [16] [µg/mL] | inhibition at 48 h, 100 ug/ml [19] [%] | inhibition of growth at 100 µg/mL [20] [%] | inhibition at 48 h, 100 ug/ml [21] [%] | IC50 [22] [µg/mL] | also measured
COc1ccc2cc(/C=C3\SC(=S)NC3=O)c(Cl)nc2c1 | 31.3 | 8.36 | > 30 | -6.28 | 0.629 | 10.1 | 104 | > 30 | > 100 | > 100 | 96.4 | 26.4 | 50 (≈ 148 µM) | 43.8 | > 30 | > 100 | 29.8 | 85.2 | 26.7 | 10 (≈ 29.7 µM) | inhibition of growth at 25 µg/mL [3]: 99.8%; MIC (Candida albicans): 50 µg/mL (≈ 148 µM); inhibition of growth at 50 µg/mL [15]: 100%; inhibition of growth at 6.25 µg/mL [17]: 94%; inhibition of growth at 100 µg/mL [18]: 99%; IC90 [22]: > 30 µg/mL; inhibition of growth at 3 µg/mL (Bacillus subtilis [23]): -4.12%; IC50 [24]: 5.7 µg/mL (≈ 16.9 µM); IC90 [24]: 21.1 µg/mL (≈ 62.6 µM)
Cc1cccc2cc(/C=C3\SC(=S)N(CC(=O)O)C3=O)c(Cl)nc12 | 25 | -24.5 | > 30 | -2.86 | 11.2 | 70 | 102 | > 30 | > 100 | > 100 | 98.5 | 8.28 | 175 (≈ 462 µM) | 12.9 | > 30 | > 100 | 5.9 | 100 | 32.3 | 10.3 (≈ 27.2 µM) | selectivity ratio [25]: 5; selectivity ratio [26]: 5; Selectivity Index [27]: 5; selectivity ratio [28]: 5; IC90 [22]: 19.9 µg/mL (≈ 52.5 µM); inhibition of growth at 3 µg/mL (Bacillus subtilis [23]): -3.67%; IC50 [24]: 21.2 µg/mL (≈ 56 µM); IC90 [24]: 27.3 µg/mL (≈ 72.1 µM)
O=C1NC(=S)S/C1=C\c1cc2cc(F)ccc2nc1Cl | 19.2 | -3.29 | 22.6 (≈ 69.7 µM) | 31.9 | 29.3 | 76.5 | 110 | > 30 | > 100 | > 100 | 101 | 18.9 | 25 (≈ 77 µM) | 96.2 | > 30 | > 100 | 37.5 | 97.3 | 26.3 | 5.1 (≈ 15.7 µM) | selectivity ratio [25]: 5.6; selectivity ratio [26]: 5.6; inhibition of growth at 25 µg/mL [3]: 100%; MIC (Candida albicans): 50 µg/mL (≈ 154 µM); Selectivity Index [27]: 5.6; selectivity ratio [28]: 5.6; inhibition of growth at 50 µg/mL [15]: 100%; inhibition of growth at 6.25 µg/mL [17]: 100%; inhibition of growth at 100 µg/mL [18]: 98.5%; IC90 [22]: 18 µg/mL (≈ 55.4 µM); inhibition of growth at 3 µg/mL (Bacillus subtilis [23]): -6.11%
